Type in all cases: functional, cell-based
For one assay, the system named is SW480. As to the kind of experiment: Cytotoxicity against human SW480 cells after 48 hrs by MTT assay. The note with it: SW480, 48 h. Put shortly:
(§1)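 Cells kept in RPMI-1640 or DMEM with 10% FBS, 37 °C, 5% CO2. Adherent lines plated and left 12 h to attach; suspension cells (HL-60) plated at 1 × 10^5 cells/mL just before dosing. Compounds in DMSO at 0.064, 0.32, 1.6, 8 and 40 μM, triplicate wells, 48 h; cisplatin positive control. MTT viability read-out, IC50 by Reed and Muench method.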

A further assay has as its system MCF7. Description: Cytotoxicity against human MCF7 cells after 48 hrs by MTT assay. The note with it: MCF7, 48 h. Put shortly:
as §1
(In general: Formazan colour is commonly taken as a measure of viable cells.)

A short description of assay [1]: Cytotoxicity against human […] cells after 48 hrs by MTT assay. The procedure, abridged: as §1
In the next assay the test system is A549. Description: Cytotoxicity against human A549 cells after 48 hrs by MTT assay. The note with it: A549, 48 h. The procedure, abridged:
as §1

In the next assay the test system is HL-60. As to the kind of experiment: Cytotoxicity against human HL60 cells after 48 hrs by MTT assay. To be noted: HL-60, 48 h. The procedure, abridged: as §1

The text below walks through data of ChEMBL document CHEMBL3091450, “Melosuavines A-H, cytotoxic bisindole alkaloid derivatives from Melodinus suaveolens” (J Nat Prod, 2013).

As usually defined, the IC50 is the midpoint of a concentration-inhibition curve. A low value points to greater potency in that assay.

SMILES strings stand for the structures.

Turning to `C=C[C@]12C=C[C@@H](c3cc4c(cc3O)NC3=C(C(=O)OC)C[C@]5(CC)C=CCN6CC[C@@]34[C@@H]65)N3CC[C@@]4(c5ccccc5NC(=O)[C@]4(C(=O)OC)C1)[C@@H]32` (relative stereo), the IC50 in the assay on SW480 stood at 2.9 µM; in the assay with MCF7 it was 6.1 µM; in assay [1] it was 3.1 µM; in the assay on A549 it was 8.9 µM; in the assay with HL-60 it was 2.8 µM.

With `CC[C@]12C=CCN3CC[C@]4(C(=C(C(=O)OC)C1)Nc1cc(O)c([C@@H]5[C@@H]6O[C@@H]6[C@@]6(CC)CC(C(=O)OC)=C7Nc8cc(O)ccc8[C@@]78CCN5[C@@H]68)cc14)[C@@H]32` (relative stereo), the IC50 was determined as 14.4 µM in the assay on SW480; 11.6 µM with MCF7; 13.8 µM in assay [1]; 9.7 µM with A549; 5.5 µM in the assay on HL-60.

In the case of `CC[C@]12C=CCN3CC[C@]4(C(=C(C(=O)OC)C1)Nc1cc(O)c([C@@H]5C[C@]67c8ccccc8N[C@@]68CC[C@]6(C=CCN5[C@@H]67)C[C@H]8C(=O)OC)cc14)[C@@H]32` (relative stereo), the IC50 with SW480 was determined as 3.8 µM; in the assay on MCF7, 9.5 µM; in assay [1], 3.1 µM; in the assay with A549, 3.4 µM; with HL-60, 1 µM.

Take `CC[C@]12C=CCN3CC[C@]4(C(=C(C(=O)OC)C1)Nc1cc(O)c([C@@H]5[C@@H]6O[C@@H]6[C@]67CC[C@@]8(Nc9ccccc9[C@@]89CCN5[C@@H]69)[C@H](C(=O)OC)C7)cc14)[C@@H]32` (relative stereo): the IC50 (in the assay with SW480; in the assay on MCF7; in assay [1]; in the assay on A549; in the assay with HL-60) was more than 40 µM each time.

Turning to `CC[C@]12C=CCN3CC[C@]4(C(=C(C(=O)OC)C1)Nc1cc(O)c([C@H]5C=C[C@@]6(CC)CC(C(=O)OC)=C7Nc8cc(O)ccc8[C@@]78CCN5[C@@H]68)cc14)[C@@H]32` (relative stereo), the IC50 in the assay on SW480 is 12.5 µM; in the assay on MCF7, 10.7 µM; in assay [1] it was 12.6 µM; with A549, 12.4 µM; in the assay on HL-60, 4.8 µM.

`C=C[C@]12C=CCN3[C@@H](c4cc5c(cc4O)NC4=C(C(=O)OC)C[C@]6(CC)C=CCN7CC[C@@]45[C@@H]76)C[C@@]4(c5ccccc5NC(=O)[C@]4(C(=O)OC)C1)[C@@H]32` (relative stereo): the IC50 was more than 40 µM in the assay with SW480; more than 40 µM in the assay on MCF7; 29 µM in assay [1]; more than 40 µM in the assay on A549; 17.6 µM in the assay with HL-60.

As for `C=C[C@]12C=C[C@H](c3cc4c(cc3O)NC3=C(C(=O)OC)C[C@]5(CC)C=CCN6CC[C@@]34[C@@H]65)N3CC[C@@]4(c5ccccc5NC(=O)[C@]4(C(=O)OC)C1)[C@@H]32` (relative stereo), the IC50 with SW480 came to 9.8 µM; with MCF7 it was 11.6 µM; in assay [1], 5.9 µM; in the assay on A549, 11 µM; in the assay on HL-60, 2.6 µM.

For `CC[C@]12C=CCN3CC[C@]4(C(=C(C(=O)OC)C1)Nc1cc(O)c([C@@H]5C=C[C@@]6(CC)CC(C(=O)OC)=C7Nc8cc(O)ccc8[C@@]78CCN5[C@@H]68)cc14)[C@@H]32` (relative stereo), the IC50 with SW480 amounted to 4 µM; in the assay with MCF7 it was 6.6 µM; in assay [1] it was 3.6 µM; in the assay on A549, 7.5 µM; in the assay on HL-60, 3.5 µM.

On to `CC[C@]12C=CCN3CCc4c(n(c5ccccc45)[C@@H](c4cc5c(cc4OC)NC4=C(C(=O)OC)C[C@]6(CC)C=CCN7CC[C@@]45[C@@H]76)C1)[C@@H]32` (relative stereo), for which the IC50 (with SW480; with MCF7; in assay [1]; in the assay with A549; in the assay with HL-60) was more than 40 µM throughout.

Take `CC[C@]12C=CCN3CCc4c(n(c5ccccc45)[C@@H](c4cc5c(cc4O)NC4=C(C(=O)OC)C[C@]6(CC)C=CCN7CC[C@@]45[C@@H]76)C1)[C@@H]32`: the IC50 in the assay with SW480 worked out at 9.7 µM; in the assay with MCF7 it was 9.5 µM; in assay [1], 10 µM; with A549, 14.3 µM; with HL-60, 3.6 µM.
